Consider 43 molecules from PubChem BioAssay AID1381 (University of Pittsburgh Molecular Library Screening Center, 2008).

Out of some 220,000 compounds screened, about 1,000 (0.45%) were called active. The sample holds actives, similar compounds and a random draw of the others, so the mix is not that of the screen.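 The calls were made as follows: active = plate z-score of nuclear minus cytoplasmic receptor signal below a set negative limit, without overly bright fluorescence or cell loss (cut at about -3.5 in these data, passing the limit was not always enough); inactive = the rest, inconclusive results apart.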

The experiment can be described thus: inhibitors of GR-EGFP nuclear translocation, primary screen, dynein cargo transport inhibitor project, imaging, high-content, 3617.4 mouse cells (AID 1381). Conditions: at 20 µM, stimulated with dexamethasone, 1 µM. The method, boiled down: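 Buffer or medium: tet-free medium with charcoal-stripped serum / Also added: dexamethasone agonist, 1.0 µM final, for 30 min / Timing: induction 48 h, compound 1 h, agonist 30 min / Measured by: high-content fluorescence imaging after fixation / Read-out: nuclear-to-cytoplasmic GR-EGFP distribution per well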

Setting [1] is: measured here: cell count per field.
Where [2] appears, read: measured here: cytoplasmic GR-EGFP intensity, stronger effect = higher value.
The mark [3] stands for this setting: measured here: nuclear GR-EGFP intensity, stronger effect = lower value.

As for `O=[N+]([O-])c1cccc(-c2nnc3c4ccccc4c4ccccc4n23)c1`, the z-score by setting is: (stronger effect = lower value) -0.00649 (inactive); under setting [1], 0.483; under setting [2], 1.22; under setting [3], 0.469.
The corresponding values for `O=C(Nc1ccc(N2CCOCC2)cc1)c1ccc2c(c1)OCO2` are 1.56 (inactive), -0.797, -0.257 and 0.727.
The like results for `Cc1ccc(Cn2c(NC(=O)c3ccco3)nc3ccccc32)cc1` were, in that order, 0.337 (inactive), -0.00289, -0.18 and 0.336.
The like results for `O=C(/C=C/c1cccs1)c1cc(Cl)ccc1OC(=O)N1CCOCC1` were, in that order, -4.66 (active), 0.865, 0.34 and -2.08.
In the case of `Cc1ccc(/C=N/NC(=S)NC2CCCCC2)o1`, the z-score was -0.738 (inactive) (stronger effect = lower value), -0.0991 under setting [1], -0.777 under setting [2] and -0.608 under setting [3].
The corresponding values for `CCOC(=O)C(=Cc1ccccc1OC)C(=O)OCC` are -5.08 (active), 0.0073, 1.43 and -2.52.
The corresponding values for `Cc1ccc(O)c(CCc2ccccc2)n1` are 0.491 (inactive), -0.946, -0.202 and 0.586.
For `CCC1(CC)NC(=O)N(CC(=O)OCC(=O)NC(=O)c2ccccc2)C1=O`, the z-score by setting is: (stronger effect = lower value) -0.1 (inactive); under setting [1], 1.43; under setting [2], -0.273; under setting [3], 0.236.
Take `CC1CCN(C(=O)c2ccc(CSc3ccc(Cl)cc3)cc2)CC1`: the z-score (stronger effect = lower value) is -0.555 (inactive), the z-score under setting [1] was 0.71, the z-score under setting [2] is -0.258 and the z-score under setting [3] is -0.29.
For `C=CCn1cc(C(=O)NCc2ccc(Cl)cc2)c(=O)c2cc(S(=O)(=O)N(CC)CC)ccc21`, the z-score is, setting by setting: (stronger effect = lower value) 0.479 (inactive); under setting [1], -0.781; under setting [2], -0.191; under setting [3], 1.32.
Consider `CCNC(=S)Nc1ccc(OC(F)(F)F)cc1`, for which the z-score is, setting by setting: (stronger effect = lower value) -0.827 (inactive); under setting [1], 0.129; under setting [2], -0.313; under setting [3], 0.232.
The corresponding values for `CCc1cccc(NC(=O)CCC(=O)O)c1` are 0.674 (inactive), -0.0336, -0.309 and -0.143.
The like results for `CCN(CC)Cc1csc2ccc(Br)cc12` were, in that order, -0.627 (inactive), 1.15, -0.13 and 0.249.
The like results for `Cc1nnc(SCCCCSc2nnc(C)c(=O)[nH]2)[nH]c1=O` were, in that order, -0.311 (inactive), -0.339, -0.259 and -0.0707.
Turning to `CC(=O)c1cc(C#N)c(SCC(=O)Nc2nccs2)nc1C`, the z-score was 0.633 (inactive) (stronger effect = lower value), -0.767 under setting [1], -0.205 under setting [2] and 1 under setting [3].
For `CN1CCN(C(=O)/C(=C\c2cccs2)NC(=O)c2cccs2)CC1`, the z-score reads like this: (stronger effect = lower value) -0.757 (inactive); under setting [1], 1.17; under setting [2], -0.214; under setting [3], -0.212.
Consider `CCOc1cc(N2CCOCC2)c(OCC)cc1NC(=O)C1=NN(c2cccc(C)c2)C(=O)CC1`, for which the z-score was 0.424 (inactive) (stronger effect = lower value), 0.873 under setting [1], -0.249 under setting [2] and -0.0907 under setting [3].
The corresponding values for `O=C(/C=C/c1ccccc1)c1ccccc1O` are -0.596 (inactive), 0.171, -0.18 and 0.0198.
As to `C=CCOC(=O)C1=C[C@@H](c2ccccc2)C[C@@H](OCc2ccc(CO)cc2)O1`, the z-score (stronger effect = lower value) is -0.243 (inactive), the z-score under setting [1] was found to be -0.581, the z-score under setting [2] was -0.228 and the z-score under setting [3] was 0.233.
For the molecule `O=C(/C=C/Sc1ncn[nH]1)c1ccc(Cl)cc1`, the z-score runs as follows: (stronger effect = lower value) -3.98 (active); under setting [1], 0.0934; under setting [2], 1.02; under setting [3], -1.6.
The corresponding values for `N#CC1=C(N)Oc2c(sc3ccccc23)C1c1ccco1` (configuration not stated) are -0.943 (inactive), 0.511, 0.878 and 0.0658.
The like results for `Cc1ccccc1NC(=S)Nc1cccc([N+](=O)[O-])c1` were, in that order, -0.523 (inactive), -0.0166, -0.193 and -0.37.
The like results for `Cc1ccc2nc(Nc3ncc4c(n3)CC(C)(C)CC4=O)nc(C)c2c1` were, in that order, 0.135 (inactive), 0.445, -0.285 and -0.00084.
Consider `COc1ccc2c(c1)cc1n2CCN=C1NN`, for which the z-score by setting is: (stronger effect = lower value) 1.67 (inactive); under setting [1], -0.465; under setting [2], -0.0728; under setting [3], 0.848.
The corresponding values for `O=C(c1cccs1)N1CCN(C(=O)N2CCOCC2)CC1` are -0.705 (inactive), 0.766, -0.299 and -0.226.
The like results for `CSCCC(NC(=O)COc1ccccc1)C(=O)Nc1ccc(C)cc1` (configuration not stated) were, in that order, 0.137 (inactive), 0.845, 0.202 and 0.24.
The corresponding values for `CC1C/C(=N/NC(=O)c2cccs2)CC(C)(C)C1` (configuration not stated) are -1.02 (inactive), 0.142, -0.107 and -0.387.
For `COc1ccc(CCc2nnc(CCC(=O)NCc3cnn(-c4ccccc4C)c3)o2)cc1`, the z-score was 1.76 (inactive) (stronger effect = lower value), -1.6 under setting [1], -0.0906 under setting [2] and 1.43 under setting [3].
The like results for `Cc1cccc(OP(=O)(Nc2c(C)n(C)n(-c3ccccc3)c2=O)Oc2cccc(C)c2)c1` were, in that order, 1.6 (inactive), -1.31, -0.218 and 1.25.
The corresponding values for `CCOC(=O)C1(S(=O)(=O)c2ccccc2)CCN(Cc2ccccc2)CC1` are -0.25 (inactive), 0.352, -0.189 and 0.556.
Consider `C[C@@H](NC(=O)OC(C)(C)C)c1nnc(S(=O)(=O)Cc2ccccc2)o1`, for which the z-score by setting is: (stronger effect = lower value) -5.36 (active); under setting [1], 0.73; under setting [2], 1.44; under setting [3], -2.38.
On to `Cc1ccccc1C(=O)Nc1ccc(N2CCCCCC2)cc1`, for which the z-score reads like this: (stronger effect = lower value) -0.0609 (inactive); under setting [1], -0.96; under setting [2], 0.105; under setting [3], 0.497.
With `O=C(CSc1ccccc1F)NC1CCS(=O)(=O)C1` (configuration not stated), the z-score was -0.432 (inactive) (stronger effect = lower value), 0.683 under setting [1], -0.305 under setting [2] and 0.2 under setting [3].
Take `COc1cccc(C(=O)Oc2cc(C)[nH]c(=O)c2[N+](=O)[O-])c1`: the z-score was 1.66 (inactive) (stronger effect = lower value), -1.05 under setting [1], -0.136 under setting [2] and 0.869 under setting [3].
`C/C(CC(=O)Nc1cccc(F)c1)=N\NC(=O)C(=O)NC1CCCCC1`: the z-score is -0.0686 (inactive) (stronger effect = lower value), 0.185 under setting [1], -0.304 under setting [2] and -0.00364 under setting [3].
On to `COc1ccc(CN(Cc2ccc(OC)cc2)C(=O)c2cccs2)cc1`, for which the z-score reads like this: (stronger effect = lower value) -0.594 (inactive); under setting [1], 0.82; under setting [2], -0.256; under setting [3], -0.492.
The corresponding values for `COc1ccc(-c2cc(C(F)(F)F)nc(S(C)(=O)=O)n2)cc1OC` are -5.48 (active), 0.235, 1.61 and -2.61.
`O=C(NCc1cccnc1)c1cccc(-c2cc3ccccc3oc2=O)c1`: the z-score is, setting by setting: (stronger effect = lower value) -0.31 (inactive); under setting [1], 0.631; under setting [2], -0.22; under setting [3], -0.235.
Take `O=C1C=CC(=O)N1c1ccc(N2CCCCC2)cc1`: the z-score runs as follows: (stronger effect = lower value) -4.11 (active); under setting [1], -2.21; under setting [2], 2.18; under setting [3], -1.81.
Consider `COc1ccc(C2/C=C\CN(S(=O)(=O)c3cccs3)CC(=O)N2Cc2ccc(F)cc2)cc1` (configuration not stated), for which the z-score by setting is: (stronger effect = lower value) 1.14 (inactive); under setting [1], -0.515; under setting [2], -0.824; under setting [3], 0.466.
As for `COc1ccc(CCNC(=O)C(Sc2ccccn2)c2ccccc2)cc1OC` (configuration not stated), the z-score runs as follows: (stronger effect = lower value) 1.23 (inactive); under setting [1], -0.867; under setting [2], -0.00233; under setting [3], 0.852.
The like results for `Cc1nc(-c2ccccc2)sc1C(=O)/C=C/c1ccccc1` were, in that order, -2.15 (inactive), 0.685, -0.0664 and -0.902.
As to `COc1ccc(-c2noc(-c3cccc(OC)c3OC)n2)cc1OC`, the z-score is 1.03 (inactive) (stronger effect = lower value), -0.605 under setting [1], -0.0658 under setting [2] and 0.927 under setting [3].
